The source of these data is ChEMBL document CHEMBL1938298, “Synthesis and characterization of [¹²⁵I]2-iodo N-[(S)-{(S)-1-methylpiperidin-2-yl}(phenyl)methyl]3-trifluoromethyl-benzamide as novel imaging probe for glycine transporter 1” (Bioorg Med Chem, 2011).

In series [1] the test system is Mus musculus. The series is described as follows: In vivo binding affinity to GlyT1 in ddY mouse brain medullary region at 33.3 kBq, iv after 60 mins in presence of SSR504734 2 mg/kg, iv administered 15 mins prior to compound administration relative to control. Format: functional, organism-based. Further details: dose 2 mg/kg. The settings on record: Medulla of organ, tested as the 125I-labelled form.

In series [2] the test system is Mus musculus. The series can be described thus: In vivo binding affinity to GlyT1 in ddY mouse brain cerebral cortex at 200 kBq, iv after 60 mins by autoradiography relative to control. Format: functional, organism-based. Conditions: tested as the 125I-labelled form. The gist of the method:
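Ex vivo autoradiography in mice given 200 kBq [125I]tracer i.v. and killed at 60 min. Brains were removed, frozen on dry ice and cut into 20 µm sagittal cryosections, which were exposed to an imaging plate for 7 days. Regional signal was quantified as PSL/mm² (n = 5) and compared to control by Kruskal–Wallis with Dunn's post-test.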

Series [3] addresses T1, Sodium- and chloride-dependent glycine transporter 1 (Rattus norvegicus) (UniProt P28572).
T1 sequence (whole entry): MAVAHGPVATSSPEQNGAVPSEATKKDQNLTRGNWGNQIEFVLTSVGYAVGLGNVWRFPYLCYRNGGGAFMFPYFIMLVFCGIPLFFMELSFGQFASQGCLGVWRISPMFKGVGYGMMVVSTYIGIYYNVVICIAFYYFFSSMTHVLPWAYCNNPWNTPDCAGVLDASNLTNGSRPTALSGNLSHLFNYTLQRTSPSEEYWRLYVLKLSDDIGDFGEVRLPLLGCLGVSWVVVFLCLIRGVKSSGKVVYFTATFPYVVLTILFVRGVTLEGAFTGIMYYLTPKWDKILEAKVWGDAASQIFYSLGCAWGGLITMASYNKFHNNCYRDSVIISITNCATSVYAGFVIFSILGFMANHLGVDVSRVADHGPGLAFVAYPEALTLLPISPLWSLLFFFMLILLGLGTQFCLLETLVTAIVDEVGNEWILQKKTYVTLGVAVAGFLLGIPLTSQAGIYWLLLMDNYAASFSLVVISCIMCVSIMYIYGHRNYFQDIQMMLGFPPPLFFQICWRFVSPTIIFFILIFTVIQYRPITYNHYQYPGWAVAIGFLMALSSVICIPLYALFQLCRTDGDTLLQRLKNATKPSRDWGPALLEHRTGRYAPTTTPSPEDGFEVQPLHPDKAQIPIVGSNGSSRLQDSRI
The series is described as follows: Binding affinity to GlyT1 in rat brain midbrain at 0.03 to 0.04 nM preincubated for 20 mins in binding buffer before compound addition measured after 30 mins by autoradiography in presence of 0.01 mM NMDA receptor glycine site antagonist L-701,324 relative to control. Format: tissue-based. Conditions: tested as the 125I-labelled form.

The target of series [4] is T1, Sodium- and chloride-dependent glycine transporter 1 (Rattus norvegicus). The series is described as follows: Binding affinity to GlyT1 in rat brain striatum at 0.03 to 0.04 nM preincubated for 20 mins in binding buffer before compound addition measured after 30 mins by autoradiography in presence of 10 mM GlyT1 substrate glycine relative to control. The format is tissue-based. Conditions: tested as the 125I-labelled form.

The target is the same in series [5]. The series can be described thus: Binding affinity to GlyT1 in rat brain medullary region at 0.03 to 0.04 nM preincubated for 20 mins in binding buffer before compound addition measured after 30 mins by autoradiography relative to control. The format is tissue-based. The settings on record: tested as the 125I-labelled form. The method in brief:
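Rat brain sagittal sections (20 µm), 20 min preincubation at 25 °C in Tris-HCl pH 7.5 binding buffer, then [125I] tracer (100 kBq, 0.03–0.04 nM) for 30 min at 25 °C. Nonspecific binding taken with 10 µM unlabeled ligand. Imaging-plate read-out as (PSL−BG)/mm². Mean ± SD, n = 4–5 from at least three rats; Mann–Whitney U-test.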

The target is the same in series [6]. The series is described as follows: Binding affinity to GlyT1 in rat brain cerebellum at 0.03 to 0.04 nM preincubated for 20 mins in binding buffer before compound addition measured after 30 mins by autoradiography in presence of GlyT1 inhibitor N-Me-SSR504734 relative to control. Format: tissue-based. The settings on record: tested as the 125I-labelled form. The method in brief:
(§1)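 Rat brain sagittal sections (20 µm) preincubated 20 min at 25 °C in Tris-HCl buffer pH 7.5 (NaCl, KCl, MgCl2, CaCl2), then 30 min at 25 °C with [125I] tracer (100 kBq, 0.03–0.04 nM) plus competitor (10 µM; glycine 1 or 10 mM). Cold washes, imaging plate 3 days, ROI PSL minus background per mm². % control from ≥triplicate slices, three rats.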

The target is the same in series [7]. The series is described as follows: Binding affinity to GlyT1 in rat brain hippocampus at 0.03 to 0.04 nM preincubated for 20 mins in binding buffer before compound addition measured after 30 mins by autoradiography in presence of 0.01 mM GlyT1 inhibitor SSR504734 relative to control. Format: tissue-based. The settings on record: tested as the 125I-labelled form. The gist of the method: as §1

Series [8] has as its system Mus musculus. The series is described as follows: In vivo binding affinity to GlyT1 in ddY mouse brain hippocampus at 33.3 kBq, iv after 60 mins in presence of nonradioactive compound 2 mg/kg, iv administered 15 mins prior to compound administration relative to control. Details: dose 2 mg/kg. Format: functional, organism-based. Conditions: tested as the 125I-labelled form. The method in brief:
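Male ddY mice (6 W, 30–35 g) were given [125I]5 (ca. 33.3 kBq, 0.1 mL) iv via tail vein. Blocker (2 mg/kg in 30% DMSO/saline) was given iv 15 min before the tracer. Mice were killed 30 or 60 min after injection and the brain regions were dissected and weighed. Gamma counting gave % dose/g, compared with control; n = 5–6.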

Series [9] relates to Mus musculus. The series can be described thus: In vivo binding affinity to GlyT1 in ddY mouse brain midbrain at 33.3 kBq, iv after 60 mins in presence of N-Me-SSR504734 2 mg/kg, iv administered 15 mins prior to compound administration relative to control. The format is functional.
The next series concerns Blood. The series can be described thus: Drug uptake in ddY mouse blood at 11.1 kBq, iv after 0.5 min by gamma counting. The format is ADME, organism-based. Conditions: in vivo. The method in brief: (§2)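 Male ddY mice (6 weeks, 30–35 g) received about 11.1 kBq [125I]tracer in 0.1 mL i.v. via tail vein. Killed at set times, organs dissected and weighed, radioactivity gamma counted. Reported as % injected dose/g tissue, mean ± SD, n = 5–6.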

Another series relates to Kidney. The series is described as follows: Drug uptake in ddY mouse kidney at 11.1 kBq, iv after 180 min by gamma counting. Format: ADME, organism-based. The settings on record: in vivo, 3 h. The method in brief:
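Male ddY mice (6 weeks, 30–35 g) were given about 11.1 kBq of [125I]tracer in 0.1 mL i.v. via the tail vein. At each time point the animals were killed and organs dissected, weighed and gamma-counted. Uptake is expressed as % injected dose per gram of tissue, mean ± SD, n = 5–6.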

Another series deals with Brain. The series can be described thus: Drug uptake in ddY mouse brain at 11.1 kBq, iv after 15 min by gamma counting. The settings on record: in vivo. The format is ADME, organism-based. The gist of the method:
as §2

The structures appear in SMILES notation. Calls of active or inactive are those of the source. The calls are words filed in the database; no cut-off is given here.

In the case of `CN1CCCC[C@H]1[C@@H](NC(=O)c1cccc(C(F)(F)F)c1I)c1ccccc1`, the result in the series with Mus musculus [1] and in the series on Mus musculus [2] was inactive. The Activity in [3] stood at 81.3%; in series [4], 47.6%; in series [6], 28.9%; in series [7] it was 46.3%. In addition, the result (in series [5]; in the series on Mus musculus [8]) was Active.

On to `CN1CCCC[C@H]1[C@@H](NC(=O)c1cccc(C(F)(F)F)c1[125I])c1ccccc1`, for which the Activity in the series with Mus musculus [9] was found to be 48%. For the same compound, the Drug uptake in the series with Blood is 1.35 % ID/g; with Kidney, 6.97 % ID/g; in the series on Brain, 1.68 % ID/g.
